# From ChEMBL document CHEMBL3046282, “Synthesis, insecticidal activity, crystal structure, and molecular docking studies of nitenpyram analogues with an ω-hydroxyalkyl ester arm anchored on the tetrahydropyrimidine ring” (2012)
# The source made the active and inactive calls. The rule behind the calls is not given here.
# Tests used:
# Nilaparvata lugens [1] = test: Insecticidal activity against Nilaparvata lugens (brown planthopper) assessed as mortality at 25 degC after 72 hr at 100 mg/L; assay type: functional
# Outline: (§1)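 Standard spray test with slight modification. Compounds dissolved in DMF, then serially diluted with water containing Triton X-80 (0.1 mg/L). Groups of 12 insects in glass Petri dishes sprayed with a Potter sprayer, air-dried, then held under normal rearing conditions (25±1 °C, […], 12 h light). Scored at 72 h on a 0–100 scale against a negative control, using kill count and size of live insects. Three replicates.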
# Myzus persicae [2] = test: Insecticidal activity against Myzus persicae (green peach aphid) assessed as mortality at 25 degC after 72 hr at 100 mg/L; assay type: functional
# Myzus persicae [3] = test: Insecticidal activity against Myzus persicae (green peach aphid) assessed as mortality at 25 degC after 72 hr at 20 mg/L; assay type: functional
# Nilaparvata lugens [4] = test: Insecticidal activity against Nilaparvata lugens (brown planthopper) assessed as mortality at 25 degC after 72 hr at 20 mg/L; assay type: functional; outline: as §1
# Myzus persicae [5] = test: Insecticidal activity against Myzus persicae (green peach aphid) assessed as mortality at 25 degC after 72 hr; assay type: functional
# Nilaparvata lugens [6] = test: Insecticidal activity against Nilaparvata lugens (brown planthopper) assessed as mortality at 25 degC after 72 hr at 4 mg/L; assay type: functional; outline: as §1
# Nilaparvata lugens [7] = test: Insecticidal activity against Nilaparvata lugens (brown planthopper) assessed as mortality at 25 degC after 72 hr; assay type: functional
# Myzus persicae [8] = test: Insecticidal activity against Myzus persicae (green peach aphid) assessed as mortality at 25 degC after 72 hr at 4 mg/L; assay type: functional
# [9] = Binding affinity to nicotinic acetylcholine receptor assessed as hydrogen bonding
SMILES,mortality at 100 µg/mL (Nilaparvata lugens [1]),mortality at 100 µg/mL (Myzus persicae [2]),mortality at 20 µg/mL (Myzus persicae [3]),mortality at 20 µg/mL (Nilaparvata lugens [4]),"LC50 (Myzus persicae [5]; Myzus persicae, 72 h)",mortality at 4 µg/mL (Nilaparvata lugens [6]),LC50 (Nilaparvata lugens [7]),mortality at 4 µg/mL (Myzus persicae [8]),Activity [9],LC100 (Myzus persicae [5])
CCN(Cc1ccc(Cl)nc1)C1=C([N+](=O)[O-])CN(CC(=O)OCCO)CN1C,100%,100%,58%,50%,,,,,,
CCN(Cc1ccc(Cl)nc1)C1=C([N+](=O)[O-])CN(C(CC(C)C)C(=O)OCCO)CN1C (centres undefined),100%,100%,100%,100%,0.17 µg/mL,95%,0.17 µg/mL,100%,Active,
CCN(Cc1ccc(Cl)nc1)C1=C([N+](=O)[O-])CN(CC(=O)OCCCCCO)CN1C,90%,100%,25%,23%,,,,,,
CCN(Cc1ccc(Cl)nc1)C1=C([N+](=O)[O-])CN(CCC(=O)OCCCO)CN1C,100%,100%,100%,98%,,70%,,55%,,
CCN(Cc1ccc(Cl)nc1)C1=C([N+](=O)[O-])CN(CCCC(=O)OCCCCCCO)CN1C,90%,88%,10%,10%,,,,,,
"CCN(Cc1ccc(Cl)nc1)C1=C([N+](=O)[O-])CN(C(Cc2ccc(O)cc2)C(=O)OCCO)CN1C (single isomer, unassigned; (+))",80%,85%,10%,15%,,,,,,
CCCOC(=O)CCN1CC([N+](=O)[O-])=C(N(CC)Cc2ccc(Cl)nc2)N(C)C1,100%,,,100%,,75%,,,,
CCN(Cc1ccc(Cl)nc1)C1=C([N+](=O)[O-])CN(CCCC(=O)OCCCO)CN1C,100%,100%,92%,80%,,,,,,
CCN(Cc1ccc(Cl)nc1)C1=C([N+](=O)[O-])CN(C(Cc2ccccc2)C(=O)OCCO)CN1C (centres undefined),80%,90%,15%,20%,,,,,,
CCN(Cc1ccc(Cl)nc1)C1=C([N+](=O)[O-])CN(CC(=O)OCCCO)CN1C,100%,100%,50%,45%,,,,,,
CCN(Cc1ccc(Cl)nc1)C1=C([N+](=O)[O-])CN(CCC(=O)OCCCCO)CN1C,100%,100%,83%,80%,,,,,,
CCN(Cc1ccc(Cl)nc1)C1=C([N+](=O)[O-])CN(CCC(=O)OCCCCCO)CN1C,100%,98%,50%,40%,,,,,,
CCN(Cc1ccc(Cl)nc1)C1=C([N+](=O)[O-])CN(C(CC(C)C)C(=O)OC)CN1C (centres undefined),100%,,,100%,,50%,0.216 µg/mL,,,
CCN(Cc1ccc(Cl)nc1)C1=C([N+](=O)[O-])CN(CCCC(=O)OCCCCCO)CN1C,98%,95%,25%,15%,,,,,,
CCN(Cc1ccc(Cl)nc1)/C(=C/[N+](=O)[O-])NC [NITENPYRAM],100%,100%,100%,100%,,100%,,100%,,0.129 mg/L
CCN(Cc1ccc(Cl)nc1)C1=C([N+](=O)[O-])CN(CCC(=O)OCCO)CN1C,100%,100%,100%,100%,,100%,0.154 µg/mL,100%,Active,
CCN(Cc1ccc(Cl)nc1)C1=C([N+](=O)[O-])CN(CC(=O)OCCCCCCO)CN1C,90%,95%,10%,15%,,,,,,
"CCN(Cc1ccc(Cl)nc1)C1=C([N+](=O)[O-])CN(C(C)C(=O)OCCO)CN1C (single isomer, unassigned; (+))",95%,100%,40%,45%,,,,,,
"CCC(C)C(C(=O)OCCO)N1CC([N+](=O)[O-])=C(N(CC)Cc2ccc(Cl)nc2)N(C)C1 (single isomer, unassigned; (+))",100%,100%,95%,95%,,35%,,30%,,
CCN(Cc1ccc(Cl)nc1)C1=C([N+](=O)[O-])CN(CCCC(=O)OCCO)CN1C,100%,100%,100%,90%,,,,10%,,
CCN(Cc1ccc(Cl)nc1)C1=C([N+](=O)[O-])CN(CCC(=O)OC(C)C)CN1C,100%,,,100%,,70%,,,,
CCN(Cc1ccc(Cl)nc1)C1=C([N+](=O)[O-])CN(CCCC(=O)OCCCCO)CN1C,100%,95%,70%,78%,,,,,,
CCN(Cc1ccc(Cl)nc1)C1=C([N+](=O)[O-])CN(C(C(=O)OCCO)c2ccc(Cl)cc2)CN1C (centres undefined),95%,95%,25%,25%,,,,,,
CCN(Cc1ccc(Cl)nc1)C1=C([N+](=O)[O-])CN(CCC(=O)OCCCCCCO)CN1C,90%,95%,33%,25%,,,,,,
CCN(Cc1ccc(Cl)nc1)C1=C([N+](=O)[O-])CN(CC(=O)OCCCCO)CN1C,95%,100%,33%,30%,,,,,,
CCN(Cc1ccc(Cl)nc1)C1=C([N+](=O)[O-])CN(C(C(=O)OCCO)C(C)C)CN1C (centres undefined),95%,100%,58%,65%,,,,,,
